{
  "source": "ChEMBL document CHEMBL4049452",
  "about": "(J Med Chem, 2017)",
  "key": {"[1]": {"biological_target": "Glucagon-like peptide 1 receptor (Homo sapiens, UniProt P43220)", "sequence (P43220 whole entry)": "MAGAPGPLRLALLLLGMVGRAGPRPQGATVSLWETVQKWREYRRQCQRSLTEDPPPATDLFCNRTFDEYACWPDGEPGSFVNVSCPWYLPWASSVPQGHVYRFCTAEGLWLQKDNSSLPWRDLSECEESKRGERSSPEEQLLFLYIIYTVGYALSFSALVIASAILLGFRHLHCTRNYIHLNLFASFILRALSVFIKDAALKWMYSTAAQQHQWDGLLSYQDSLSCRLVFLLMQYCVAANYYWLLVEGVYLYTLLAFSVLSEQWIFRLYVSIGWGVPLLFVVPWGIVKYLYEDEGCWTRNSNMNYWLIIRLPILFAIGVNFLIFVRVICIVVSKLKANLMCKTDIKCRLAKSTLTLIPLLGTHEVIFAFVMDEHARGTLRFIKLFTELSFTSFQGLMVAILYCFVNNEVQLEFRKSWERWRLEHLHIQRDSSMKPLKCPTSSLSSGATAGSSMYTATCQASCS", "assay": "Agonist activity at human GLP-1 receptor expressed in HEK293 cells assessed as cAMP accumulation after 30 mins by HTRF assay", "assay_type": "functional, cell-based"}, "Glucagon receptor": {"biological_target": "Glucagon receptor (Homo sapiens, UniProt P47871)", "sequence (P47871 whole entry)": "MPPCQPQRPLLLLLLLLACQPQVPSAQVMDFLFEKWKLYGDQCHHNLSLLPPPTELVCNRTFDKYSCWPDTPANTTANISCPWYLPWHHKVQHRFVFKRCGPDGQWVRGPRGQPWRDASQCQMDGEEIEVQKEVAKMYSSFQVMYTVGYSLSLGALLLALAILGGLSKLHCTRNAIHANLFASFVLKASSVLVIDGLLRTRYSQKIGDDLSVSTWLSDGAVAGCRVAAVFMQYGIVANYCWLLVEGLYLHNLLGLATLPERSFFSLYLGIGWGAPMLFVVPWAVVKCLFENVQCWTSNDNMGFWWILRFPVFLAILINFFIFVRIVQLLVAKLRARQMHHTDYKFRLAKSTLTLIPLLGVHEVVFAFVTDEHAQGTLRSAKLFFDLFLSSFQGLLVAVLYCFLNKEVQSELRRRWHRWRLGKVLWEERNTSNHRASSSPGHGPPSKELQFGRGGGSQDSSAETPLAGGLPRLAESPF", "assay": "Agonist activity at human glucagon receptor expressed in HEK293 cells assessed as cAMP accumulation after 30 mins by HTRF assay", "assay_type": "functional, cell-based"}, "[2]": {"assay": "Cmax in C57/BL6 mouse at 1 mg/kg, sc by LC-MS/MS analysis", "assay_type": "ADME, organism-based", "parameters": "dose 1 mg/kg, route subcutaneous", "conditions": "in vivo", "procedure,_shortened": "(§1)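 Female C57/Bl6 mice given single 1 mg/kg sc dose; animals sacrificed and blood collected at 0.083, 0.25, 1, 2, 4, 8, 16 and 24 h. Plasma analysed by LC-MS/MS after protein precipitation; parameters from mean plasma concentrations by noncompartmental analysis.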"}, "[3]": {"assay": "Tmax in C57/BL6 mouse at 1 mg/kg, sc by LC-MS/MS analysis", "assay_type": "ADME, organism-based", "conditions": "in vivo", "procedure,_shortened": "as §1"}, "[4]": {"assay": "AUC in C57/BL6 mouse at 1 mg/kg, sc by LC-MS/MS analysis", "assay_type": "ADME, organism-based", "conditions": "in vivo", "procedure,_shortened": "as §1"}, "[5]": {"assay": "Half life in C57/BL6 mouse at 1 mg/kg, sc by LC-MS/MS analysis", "assay_type": "ADME, organism-based", "conditions": "in vivo", "procedure,_shortened": "as §1"}},
  "data": [
    {"compound": "CCCCCCCCCCCCCCCC(=O)N[C@@H](CCC(=O)NCCCC[C@H](NC(=O)[C@@H]1CCCN1C(=O)[C@@H]1CCCN1C(=O)[C@@H]1CCCN1C(=O)[C@H](C)NC(=O)CNC(=O)[C@H](CO)NC(=O)[C@H](CO)NC(=O)[C@@H]1CCCN1C(=O)CNC(=O)CNC(=O)[C@H](CC(N)=O)NC(=O)[C@H](CCCCN)NC(=O)[C@H](CC(C)C)NC(=O)[C@H](Cc1c[nH]c2ccccc12)NC(=O)[C@H](CCC(=O)O)NC(=O)[C@@H](NC(=O)[C@H](Cc1ccccc1)NC(=O)[C@H](CC(=O)O)NC(=O)[C@H](CCC(N)=O)NC(=O)[C@H](C)NC(=O)[C@H](CCCNC(=N)N)NC(=O)[C@H](CCCNC(=N)N)NC(=O)[C@H](CO)NC(=O)[C@H](CC(=O)O)NC(=O)[C@H](CCSC)NC(=O)[C@H](CCC(N)=O)NC(=O)[C@H](CCCCN)NC(=O)[C@H](CO)NC(=O)[C@H](CC(C)C)NC(=O)[C@H](CC(=O)O)NC(=O)[C@H](CO)NC(=O)[C@@H](NC(=O)[C@H](Cc1ccccc1)NC(=O)[C@@H](NC(=O)CNC(=O)[C@H](CCC(N)=O)NC(=O)[C@H](CO)NC(=O)[C@@H](N)Cc1cnc[nH]1)[C@@H](C)O)[C@@H](C)O)[C@@H](C)CC)C(N)=O)C(N)=O", "values": [
      {"measurement": "EC50", "setting": "[1]", "value": 0.0058, "unit": "nM"},
      {"measurement": "EC50", "setting": "Glucagon receptor", "value": 0.0063, "unit": "nM"}
    ]},
    {"compound": "H-HSQGTFTSDLSKQMDSRRAQDFIEWLKNGGPSS-NH2", "values": [
      {"measurement": "EC50", "setting": "[1]", "value": 0.0153, "unit": "nM"},
      {"measurement": "EC50", "setting": "Glucagon receptor", "value": 0.0089, "unit": "nM"}
    ]},
    {"compound": "H-HGEGTFTSDLSKQMDSRRAQDFVEWLKNGGPSSGAPPPS-NH2", "values": [
      {"measurement": "EC50", "setting": "[1]", "value": 0.0222, "unit": "nM"},
      {"measurement": "EC50", "setting": "Glucagon receptor", "value": 10000, "unit": "nM"}
    ]},
    {"compound": "CC[C@H](C)[C@H](NC(=O)[C@H](Cc1ccccc1)NC(=O)[C@H](CC(C)C)NC(=O)[C@H](CCCNC(=N)N)NC(=O)[C@@H](NC(=O)[C@H](C)NC(=O)[C@H](CCC(=O)O)NC(=O)[C@H](CCC(=O)O)NC(=O)[C@H](CCC(=O)O)NC(=O)[C@H](CCSC)NC(=O)[C@H](CCC(N)=O)NC(=O)[C@H](CCCCN)NC(=O)[C@H](CO)NC(=O)[C@H](CC(C)C)NC(=O)[C@H](CC(=O)O)NC(=O)[C@H](CO)NC(=O)[C@@H](NC(=O)[C@H](Cc1ccccc1)NC(=O)[C@@H](NC(=O)CNC(=O)[C@H](CCC(=O)O)NC(=O)CNC(=O)[C@@H](N)Cc1cnc[nH]1)[C@@H](C)O)[C@@H](C)O)C(C)C)C(=O)N[C@@H](CCC(=O)O)C(=O)N[C@@H](Cc1c[nH]c2ccccc12)C(=O)N[C@@H](CC(C)C)C(=O)N[C@@H](CCSC)C(=O)N[C@@H](CC(N)=O)C(=O)N[C@H](C(=O)N[C@@H](CCCCN)C(=O)N[C@@H](CCCNC(=N)N)C(=O)N[C@@H](CC(N)=O)C(=O)N[C@@H](CCCNC(=N)N)C(=O)NCC(=O)N[C@@H](C)C(=O)N1CCC[C@H]1C(=O)N1CCC[C@H]1C(=O)N1CCC[C@H]1C(=O)N[C@@H](CO)C(N)=O)[C@@H](C)O", "values": [
      {"measurement": "EC50", "setting": "[1]", "value": 0.0012, "unit": "nM"},
      {"measurement": "EC50", "setting": "Glucagon receptor", "value": "> 100000", "unit": "nM"}
    ]},
    {"compound": "H-HSQGTFTSDLSKQMDSRRAQDFIEWLKNG-NH2", "values": [
      {"measurement": "EC50", "setting": "[1]", "value": 0.0082, "unit": "nM"},
      {"measurement": "EC50", "setting": "Glucagon receptor", "value": 0.0019, "unit": "nM"}
    ]},
    {"compound": "H-HGEGTFTSDLSKQMDSRRAQDFVQWLKNGGPSSGAPPPS-NH2", "values": [
      {"measurement": "EC50", "setting": "[1]", "value": 0.0558, "unit": "nM"},
      {"measurement": "EC50", "setting": "Glucagon receptor", "value": 42000, "unit": "nM"}
    ]},
    {"compound": "H-HSEGTFTSDLSKQMDSRRAQDFIEWLKNGGPSSGAPPPS-NH2", "values": [
      {"measurement": "EC50", "setting": "Glucagon receptor", "value": 170, "unit": "nM"}
    ]},
    {"compound": "H-HSQGTFTSDLSKQMDSRRAQDFIEWLKNGGPSSNNIA-NH2", "values": [
      {"measurement": "EC50", "setting": "[1]", "value": 0.0172, "unit": "nM"},
      {"measurement": "EC50", "setting": "Glucagon receptor", "value": 0.0156, "unit": "nM"}
    ]},
    {"compound": "CCCCCCCCCCCCCCCC(=O)N[C@@H](CCC(=O)NCCCC[C@H](NC(=O)[C@H](CO)NC(=O)[C@@H]1CCCN1C(=O)[C@@H]1CCCN1C(=O)[C@@H]1CCCN1C(=O)[C@H](C)NC(=O)CNC(=O)[C@H](CO)NC(=O)[C@H](CO)NC(=O)[C@@H]1CCCN1C(=O)CNC(=O)CNC(=O)[C@H](CC(N)=O)NC(=O)[C@H](CCCCN)NC(=O)[C@H](CC(C)C)NC(=O)[C@H](Cc1c[nH]c2ccccc12)NC(=O)[C@H](CCC(=O)O)NC(=O)[C@@H](NC(=O)[C@H](Cc1ccccc1)NC(=O)[C@H](CC(=O)O)NC(=O)[C@H](CCC(N)=O)NC(=O)[C@H](C)NC(=O)[C@H](CCCNC(=N)N)NC(=O)[C@H](CCCNC(=N)N)NC(=O)[C@H](CO)NC(=O)[C@H](CC(=O)O)NC(=O)[C@H](CCSC)NC(=O)[C@H](CCC(N)=O)NC(=O)[C@H](CCCCN)NC(=O)[C@H](CO)NC(=O)[C@H](CC(C)C)NC(=O)[C@H](CC(=O)O)NC(=O)[C@H](CO)NC(=O)[C@@H](NC(=O)[C@H](Cc1ccccc1)NC(=O)[C@@H](NC(=O)CNC(=O)[C@H](CCC(N)=O)NC(=O)[C@H](CO)NC(=O)[C@@H](N)Cc1cnc[nH]1)[C@@H](C)O)[C@H](C)O)[C@@H](C)CC)C(N)=O)C(N)=O", "values": [
      {"measurement": "EC50", "setting": "[1]", "value": 0.0052, "unit": "nM"},
      {"measurement": "EC50", "setting": "Glucagon receptor", "value": 0.0062, "unit": "nM"},
      {"measurement": "Cmax", "setting": "[2]", "value": 3450, "unit": "ng/mL"},
      {"measurement": "Tmax", "setting": "[3]", "value": 2, "unit": "h"},
      {"measurement": "AUC", "setting": "[4]", "value": 17000, "unit": "ng·h/mL"},
      {"measurement": "half-life", "setting": "[5]", "value": 2.2, "unit": "h"}
    ]},
    {"compound": "H-HSQGTFTSDLSKQMEEEAVRLFIEWLMNTKRNRGAPPPS-NH2", "values": [
      {"measurement": "EC50", "setting": "[1]", "value": 0.0022, "unit": "nM"},
      {"measurement": "EC50", "setting": "Glucagon receptor", "value": 1.24, "unit": "nM"}
    ]},
    {"compound": "CC[C@H](C)[C@H](NC(=O)[C@H](Cc1ccccc1)NC(=O)[C@H](CC(C)C)NC(=O)[C@H](CCCNC(=N)N)NC(=O)[C@@H](NC(=O)[C@H](CCCNC(=N)N)NC(=O)[C@H](CCCNC(=N)N)NC(=O)[C@H](CO)NC(=O)[C@H](CC(=O)O)NC(=O)[C@H](CCSC)NC(=O)[C@H](CCC(N)=O)NC(=O)[C@H](CCCCN)NC(=O)[C@H](CO)NC(=O)[C@H](CC(C)C)NC(=O)[C@H](CC(=O)O)NC(=O)[C@H](CO)NC(=O)[C@@H](NC(=O)[C@H](Cc1ccccc1)NC(=O)[C@@H](NC(=O)CNC(=O)[C@H](CCC(=O)O)NC(=O)CNC(=O)[C@@H](N)Cc1cnc[nH]1)[C@@H](C)O)[C@@H](C)O)C(C)C)C(=O)N[C@@H](CCC(=O)O)C(=O)N[C@@H](Cc1c[nH]c2ccccc12)C(=O)N[C@@H](CC(C)C)C(=O)N[C@@H](CCCCN)C(=O)N[C@@H](CC(N)=O)C(=O)NCC(=O)NCC(=O)N1CCC[C@H]1C(=O)N[C@@H](CO)C(=O)N[C@@H](CO)C(=O)NCC(=O)N[C@@H](C)C(=O)N1CCC[C@H]1C(=O)N1CCC[C@H]1C(=O)N1CCC[C@H]1C(=O)N[C@@H](CO)C(N)=O", "values": [
      {"measurement": "EC50", "setting": "[1]", "value": 0.0018, "unit": "nM"},
      {"measurement": "EC50", "setting": "Glucagon receptor", "value": 58000, "unit": "nM"}
    ]}
  ]
}
